This is a sample that favours compounds with a hit; in the whole collection about 2.6% have one here.
Platelet DG rel: modulates dense granule release in human platelets; human platelet-rich plasma, SFLLRN dense granule ATP release, luminescence; inhibition, %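 (compounds screened at 7.5 µM in platelet-rich plasma)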; actives 0.22% (n = 300,000); AID 1663;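 active means mean replicate score, as percent of positive control, at or above 50; inconclusive means mean below 50 but at least one replicate at or above 50; inactive means mean and every replicate below 50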
VLA-4 inh: inhibition in a human VLA-4 binding assay; P13612; VLA-4 expressing cells, ligand binding flow cytometry; inhibition, % (about 7 µM as worked out from the volumes in the protocol); actives 0.2% (n = 330,000); AID 2557; in the data active means inhibition above about 50%
Rce1 inh: inhibitors of yeast Ras-converting enzyme; yeast membranes, quenched prenylated peptide cleavage fluorescence; calls only; actives 0.27% (n = 290,000); AID 2563;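 active means fall in fluorescence gain of 50% or more versus controls, with final raw signal at or below 3038400; inconclusive means same 50% fall but final raw signal above 3038400; inactive means fall in fluorescence gain under 50%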
Target sequence (Q03530 whole entry, looked up): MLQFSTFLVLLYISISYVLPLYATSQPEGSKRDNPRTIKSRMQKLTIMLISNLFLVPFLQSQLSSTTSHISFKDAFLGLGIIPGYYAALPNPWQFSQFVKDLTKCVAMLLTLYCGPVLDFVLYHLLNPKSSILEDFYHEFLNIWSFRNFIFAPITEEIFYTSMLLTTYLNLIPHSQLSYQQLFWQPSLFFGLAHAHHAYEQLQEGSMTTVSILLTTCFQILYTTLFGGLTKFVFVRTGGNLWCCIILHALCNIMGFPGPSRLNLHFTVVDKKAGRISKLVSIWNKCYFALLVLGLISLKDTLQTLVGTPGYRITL
TAAR1 antagonist: antagonists of human TAAR1; Q96RJ0; CHO RD-HGA16 TAAR1, Fluo-8 calcium fluorescence, antagonist; inhibition, % at 3 µM; actives 1.5% (n = 360,000); AID 624466;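 active means inhibition above a per-plate cutoff, the mean inhibition of test compounds on that plate plus 3 SD, cut at about 49% in these data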
Target sequence (Q96RJ0 whole entry, looked up): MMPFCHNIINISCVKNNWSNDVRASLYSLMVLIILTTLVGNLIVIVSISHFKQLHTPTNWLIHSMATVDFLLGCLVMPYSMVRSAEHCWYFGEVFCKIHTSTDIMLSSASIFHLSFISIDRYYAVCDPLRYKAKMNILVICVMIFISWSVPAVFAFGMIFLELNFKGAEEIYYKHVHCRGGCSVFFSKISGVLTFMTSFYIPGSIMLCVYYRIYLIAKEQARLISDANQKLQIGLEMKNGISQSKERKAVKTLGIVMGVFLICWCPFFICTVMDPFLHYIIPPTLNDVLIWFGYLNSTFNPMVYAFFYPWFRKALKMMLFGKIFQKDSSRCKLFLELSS
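Test system: CHO RD-HGA16 cells bearing hTAAR1 | Reagent: β-PEA, EC80 | Compound dosing: 3 µM, single point | Schedule: Dye loading 75 min at 37 °C, then 30 min room temperature | Signal: Calcium fluorescence with Fluo-8 | Evaluation: Percent inhibition of PEA-evoked calcium signal, max/basal emission ratio | Control set: DMSO-only wells and EC80 β-PEA-stimulated wells | Repeats: Singlicate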
TAAR1 agonist: human TAAR1 agonism. AID 624467. activation, % at 3 µM. CHO RD-HGA16 TAAR1, Fluo-8 calcium fluorescence; vehicle wells 0%, saturating PEA agonist 100%. actives 0.99% (n = 360,000). Q96RJ0;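 active means activation above the mean activation of all test compounds in the run plus 3 SD, cut at about 38% in these data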
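Test system: RD-HGA16 (CHO) cells co-expressing Gα16 and hTAAR1 | Doses: Single dose, 3 µM | Schedule: 17-24 h seeding, 75 min 37 °C dye, 30 min RT | Evaluation: % activation from peak over basal fluorescence ratio, DMSO-to-PEA scaled | Technique: Kinetic Fluo-8 calcium fluorescence | Benchmarks: Low control DMSO, high control PEA (EC100)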
Hits are given with their value; i = inactive; ? = inconclusive; nt = no result given; + = active, no number; ! = repeats disagree.

SMILES | Platelet DG rel | VLA-4 inh | Rce1 inh | TAAR1 antagonist | TAAR1 agonist
CCOc1ccc(N(CC(=O)NC2CC3CCC2C3)S(=O)(=O)c2ccccc2)cc1 (centres undefined) | i | i | + | i | i
Cc1cc(C)c(N(C(=O)CN2C(=O)c3ccccc3S2(=O)=O)C(C(=O)NCC2CCCO2)c2ccc(F)cc2)c(C)c1 (centres undefined) | i | i | i | 51.6 | i
COc1cc(OC)cc(-c2c(-c3cccs3)c3cc(Br)ccc3n2C)c1 | nt | i | nt | i | i
CCN(CC)c1ccc(/C=c2\sc3nc4ccccc4n3c2=O)c(O)c1 | i | nt | nt | 64 | i
COc1ccc(-n2nc(C(=O)NCC(=O)NC(C)C)c3ccccc3c2=O)cc1 | i | i | i | i | i
O=C(COC(=O)CC1CCCC1)Nc1ccccc1[N+](=O)[O-] | nt | i | nt | i | i
O=C(NCc1ccccc1)C1=C[C@@H](c2ccccc2)C[C@@H](OCc2ccc(CO)cc2)O1 | i | i | i | i | i
CC(/C=N/Nc1nc2ccccc2[nH]1)=C\c1ccccc1 | i | i | i | i | 39.9
Cc1cccc(C)c1NC(=O)CSc1ncnc2[nH]ncc12 | nt | i | nt | i | i
CC1(C(=O)NS(=O)(=O)c2ccccc2OC(F)(F)F)CCN1C(=O)c1ccco1 (centres undefined) | nt | nt | nt | i | i
C[C@H](CO)N1C[C@H](C)[C@@H](CN(C)C(=O)Nc2ccc3c(c2)OCO3)Oc2ccc(NS(=O)(=O)c3ccc(F)cc3)cc2C1=O | nt | i | nt | i | i
N#CC(C#N)=C1NC(N)=C(C#N)C(c2ccccc2)=C1C#N | i | i | + | i | i
CC(NC(=O)Nc1ccc([N+](=O)[O-])cc1)C(c1ccccc1)N1CCOCC1 (centres undefined) | i | i | i | i | 48.9
CCN(CC)CCN(C(=O)c1ccc2c(c1)CCCC2)c1nc2c(C)cccc2s1 | i | i | i | i | i
CCCCNC(=O)c1cc2c(=O)n3cccc(C)c3nc2n(Cc2ccccc2)c1=N | i | i | + | i | i
COc1ccc(-n2nc(C(=O)NCC(=O)NCc3cccc(F)c3)c3ccccc3c2=O)cc1Cl | i | i | i | 49.9 | i
Cc1ccc(CCN2CCN=C2N(C)C)cc1 | i | i | i | i | i
COc1ccc(C(=O)N/C(=C\c2cn(C)c3ccccc23)C(=O)N2CCOCC2)cc1OC | i | i | i | i | i
COC(=O)c1ccc(NC(=O)CSc2nn3c(=O)c(C)nnc3s2)cc1 | i | i | i | i | i
CCC(=O)N1CCC2(CC1)Oc1ccc(Cl)cc1C(=O)C21CC(c2ccccc2)=NO1 (centres undefined) | i | i | i | 54 | i
COCCCNC(=O)[C@@H](Cc1ccccc1)NC(=O)[C@H]1O[C@@H](n2ccc(=O)[nH]c2=O)[C@H](O)[C@@H]1O | nt | nt | nt | i | i
N#Cc1ccccc1S(=O)(=O)N1CCN(C(=O)CN(Cc2ccco2)Cc2cccs2)CC1 | nt | nt | nt | i | i
CCC(=O)NC1=C(Cl)C(=O)C(NC(=O)CC)=C(Cl)C1=O | nt | nt | nt | 50.2 | 45.9
O=C(NC1CC1)C1CCN(C2CCN(C(=O)CC3=CCCCC3)CC2)CC1 | i | i | i | i | i
Cc1ccc(C)c(S(=O)(=O)N2CCN(C(=O)[C@@H](NC(=O)c3ccc(F)cc3)C(C)C)CC2)c1 | nt | i | nt | i | i
SMILES | Platelet DG rel | VLA-4 inh | Rce1 inh | TAAR1 antagonist | TAAR1 agonist
CC(C)C(N)c1csc(NC(=O)Nc2cccc(C(F)(F)F)c2)n1 (centres undefined) | nt | nt | nt | i | i
Oc1c(Br)cc(Br)cc1C=NCc1ccccc1 | i | i | i | i | i
Cc1cc(C(=O)NNC(=O)c2ccccc2[N+](=O)[O-])c(C)o1 | nt | i | nt | i | i
COC(=O)c1cc(NC(=O)CN(c2ccc(OC)cc2)S(=O)(=O)c2ccc(F)cc2)ccc1Cl | i | nt | i | 53 | i
CC(=O)Nc1ccc(NC(=O)COC(=O)C2(c3ccc(Cl)cc3)CCCC2)cc1 | i | i | i | 49 | 39
CC1OC(C(C)(C)C)CC2=C1C(=O)OC(C)(C)O2 (centres undefined) | nt | nt | nt | i | i
Cc1ccc(NC(=O)CN(C)C(=O)CSc2nccn2C)cc1 | nt | i | nt | i | i
Cc1ccnc(SCc2cn3c(C)cc(C)nc3n2)n1 | i | i | + | i | i
C[C@]12CC[C@H](O)CC1=CCC1C2CC[C@@]2(C)C1CC[C@@H]2NC(=O)[C@@H](N)Cc1cnc[nH]1 (some centres undefined) | nt | nt | nt | i | i
CC1(Cc2ccccc2Cl)C(=O)Nc2cc(-c3ccccc3Cl)ccc21 (centres undefined) | nt | nt | nt | 51 | i
CCCCN(CC)CCCNC(=O)C1CCN(c2ncnc3c2sc2cccc(F)c23)CC1 | i | i | i | i | i
c1coc(-c2ccnc3ncnn23)c1 | i | i | + | i | i
CC(C)CC1C(=O)N(Cc2cn(CCC3OCCO3)nn2)CCS(=O)(=O)N1Cc1ccc(-c2ccc(F)cc2)cc1 (centres undefined) | nt | nt | nt | 54 | i
COC(=O)[C@@]1(Cc2ccc(OC)cc2)[C@H]2c3cc(C(=O)N4CCCC4)n(Cc4cc(C)n(C)n4)c3C[C@H]2CN1C(=O)c1ccccc1 | nt | nt | nt | i | i
Cc1cccc(CN2CCN(C(=O)CN(C)C(C)C(=O)Nc3ccc(C(N)=O)cc3)CC2)c1 (centres undefined) | nt | i | nt | i | i
CNc1nc(-c2ccc3c(c2)CCN3C(=O)c2ccccc2F)cs1 | i | nt | i | 53.4 | i
Cc1c2c(n3c(nc4ccccc43)c1C#N)N(CCCN(C)C)CC2 | i | i | + | i | i
CCS(=O)(=O)c1ccc2oc(Nc3ccccc3Cl)nc2c1 | 57 | i | i | i | i
CS(=O)(=O)c1sc(C#N)c2c1C(=O)CC(c1ccccc1)C2 (centres undefined) | i | i | i | 73 | i
CCC(NC(=O)c1cc(COc2cc(C)c(Cl)c(C)c2)on1)c1ccncc1 (centres undefined) | i | i | i | i | 43
Cc1cc(C)c2cc(C#N)c(NCCNC(=O)c3cccnc3)nc2c1 | nt | nt | nt | i | i
CN(CC(=O)Nc1ccccc1Cl)C(=O)CCc1nc2ccccc2c(=O)[nH]1 | i | i | i | i | i
COc1ccccc1N=c1oc2cc(O)ccc2cc1C(N)=O | 57.0 | i | ? | i | i
Cc1nnc(NC(=O)CSc2nnc(CNC(=O)c3ccccc3F)n2C(C)C)s1 | nt | nt | nt | i | i
O=C(Nc1ccc(Oc2ccccc2)cc1)c1csc([C@H]2C[C@H](O)[C@@H](CO)O2)n1 | nt | nt | nt | 68 | i
SMILES | Platelet DG rel | VLA-4 inh | Rce1 inh | TAAR1 antagonist | TAAR1 agonist
CCNC(=S)NNC(=O)c1cc(-c2cccc(OC)c2)nc2ccccc12 | i | i | i | i | i
N=C(N)c1ccc(/C=C/c2ccc(C(=N)N)cc2O)cc1 | i | i | + | i | i
O=C(Nc1cccc(S(=O)(=O)NCc2ccco2)c1)c1cc(-c2ccc(F)cc2)nc2ccccc12 | i | i | i | 57 | i
COC(=O)c1sc(-c2ccc(C(C)(C)C)cc2)cc1NC(=O)CSCC(=O)O | i | i | i | 49 | i
CC1=NN(c2ccccc2)C(=O)/C1=C\c1ccc(Br)s1 | i | i | + | i | i
O=C(Nc1ccccc1N1CCN(C(=O)c2ccccc2)CC1)c1ccc([N+](=O)[O-])o1 | i | nt | i | 54.9 | i
COc1ccc(C(=O)CSc2nnc(CN3CCCCC3)n2-c2ccc(F)cc2)cc1 | i | i | i | i | 47.1
Cc1cccc(C(=O)c2cnc3ccccc3c2-c2ccccc2)c1 | i | i | i | 49.2 | i
COc1ccccc1N1CCN(C(=O)C2CCCN(c3ncnc4c3nc3n4CCCCC3)C2)CC1 (centres undefined) | i | i | i | i | i
CCOC(=O)N1CCC(NC(=O)c2cc(C(=O)NCc3ccc(F)cc3)ccc2CO)CC1 | i | i | i | i | 56

Assay outcomes as filed in PubChem.
